Experimental data gathered from unrelated publications.
Compare with care: the assays were run in different laboratories.
ahcY: ahcY (Saccharolobus solfataricus, UniProt P50252)
MAOA: Amine oxidase [flavin-containing] A (MAOA, Homo sapiens, UniProt P21397)
CTSS: Cathepsin S (CTSS, Homo sapiens, UniProt P25774)

SMILES	target	observed	mode	method	quantity	result
NC(=O)c1cccc(C#CCN(CC[C@H](N)C(=O)O)C[C@H]2O[C@@H](n3cnc4c(N)ncnc43)[C@H](O)[C@@H]2O)c1	ahcY	enzyme activity	inhibitor		IC50	8.5 µM
O=C(O)[C@@H]1CS[C@H]2CS[C@H](CCS)N21	sfhI (Serratia fonticola, UniProt Q9RMI1)	enzyme activity	inhibitor		IC50	> 1000 µM
C#CCN(C)CCCCCCCCOCc1ccc(CN(C)c2c3c(nc4ccccc24)CCCC3)cc1	MAOA	enzyme activity	inhibitor	fluorescence	IC50	8.29 µM
CC[C@H](C)[C@H](NC(=O)[C@H](Cc1ccc(O)cc1)NC(=O)[C@@H](NC(=O)[C@H](CCCNC(=N)N)NC(=O)[C@@H](N)CC(=O)O)C(C)C)C(=O)N[C@@H](Cc1cnc[nH]1)C(=O)N1CCC[C@H]1C(=O)N[C@@H](Cc1ccccc1)C(=O)O	Angiotensin-converting enzyme 2 (ACE2, Homo sapiens, UniProt Q9BYF1)	enzyme activity	inhibitor	fluorescence	IC50	4.9 µM
C#CCN(C)CCCCCOCc1ccc(CN(C)c2c3c(nc4ccc(C)cc24)CCCC3)cc1	MAOA	enzyme activity	inhibitor	fluorescence	IC50	0.53 µM
CNC(=O)c1ccc(-c2cnn3ccc(C(=O)N(C)c4ccc(Cl)c(C(=O)OC)c4)cc23)cc1	MAOA	cell-free assay			IC50	> 30 µM
C#CCN(C)CCCCCCOc1cccc(CN(C)c2c3c(nc4ccc(F)cc24)CCCC3)c1	MAOA	enzyme activity	inhibitor	fluorescence	IC50	50.7 µM
CC(=O)N(CC#Cc1cccc(C(N)=O)c1)C[C@H]1C[C@@H](n2ccc3c(Cl)ncnc32)[C@H](O)[C@@H]1O	ahcY	enzyme activity	inhibitor		IC50	> 333 µM
CNC(=O)c1ccc(-c2cnn3ccc(C(=O)N(C)c4ccc(Cl)c(C(=O)O)c4)cc23)cc1	Alpha-1A adrenergic receptor (ADRA1A, Homo sapiens, UniProt P35348)	cell-free assay			IC50	> 30 µM
CC(C)C[C@H](NC(=O)[C@H]1O[C@@H]1C(=O)O)C(=O)NCCCCN=C(N)N	CTSS	enzyme activity	inhibitor		IC50	0.00073 µM
CN(C)c1cccc2c(S(=O)(=O)NCCCCCCCCCCC(=O)O)cccc12	Fatty acid-binding protein, liver (FABP1, Homo sapiens, UniProt P07148)	binding		fluorescence	Kd	0.2 µM
Cn1nccc1[C@]1(CNC(=O)c2ccc(F)c(F)c2-c2ccc(C(F)(F)F)cc2)NC(=O)NC1=O	CTSS	enzyme activity	inhibitor		IC50	> 100 µM
C#CCN(C)CCCCCCCOc1cccc(CN(C)c2c3c(nc4ccccc24)CCCC3)c1	MAOA	enzyme activity	inhibitor	fluorescence	IC50	7.68 µM
Cc1ccc(F)c(CNS(=O)(=O)c2cccc3cccnc23)c1	Amine oxidase [flavin-containing] B (Maob, Mus musculus, UniProt Q8BW75)	enzyme activity	inhibitor	fluorescence	IC50	1.81 µM
